Test results: ChEMBL document CHEMBL1121813, “Dihydrochalcone sweeteners. A study of the atypical temporal phenomena” (1981)

Columns and labels:
Assay type in all cases: functional
[1] = organism: Homo sapiens; assay: Salty character at a concentration of 248 ppm (mean value)
[2] = organism: Homo sapiens; assay: Number of taste judgments per compound
[3] = organism: Homo sapiens; assay: Intensity calculated on a weight basis relative to an 85500 ppm sucrose solution at a concentration of 248 ppm (mean value)
Summary of the method: (§1)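 Trained human panel tasted aqueous solutions of purity-checked (≥95 weight percent) compounds cleared for mutagenicity and mouse oral toxicity. Weight-basis intensity I_w = perceived intensity × (85500 ppm sucrose / compound concentration in ppm). The mean is reported with 2S_m limits; data deviating excessively at 95% confidence were rejected by the t-value method.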

[4] = organism: Homo sapiens; assay: Experimentally determined perceived intensity of compound at a concentration of 248 ppm (mean value)
Summary of the method: (§2)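 Trained human sensory panel of judges tasted aqueous solutions of the compound. Samples had to be ≥95 weight % pure (HPLC, proton titration, Karl Fischer), non-mutagenic in five Salmonella typhimurium strains with and without microsomal activation, and non-toxic in a single-oral-dose mouse test. Perceived intensity (Ip) was read from time–intensity curves at 4- or 6-s intervals and averaged. Outliers at the 95% level were rejected by t-value. Values reported as mean (2Sm).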

[5] = organism: Homo sapiens; assay: Intensity calculated on a molar basis relative to a 0.25 M sucrose solution at a concentration of 248 ppm (mean value)
Summary of the method: (§3)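 Trained human judges tasted aqueous solutions of the test compound; compounds were first required to be ≥95 weight percent pure and free of mutagenicity (five Salmonella typhimurium strains, ± microsomal activation) and of single oral dose mouse toxicity. Molar intensity I_m = perceived intensity × (0.25 M sucrose / compound molar concentration). The mean is reported with 2S_m limits; outliers were rejected at 95% confidence by t-value.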

[6] = organism: Homo sapiens; assay: Bitter character at a concentration of 248 ppm (mean value)
Summary of the method: (§4)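 Trained human panel tasted aqueous solutions. Each judge reported whether there was an aftertaste and its character (sweet, bitter or bitter-sweet). The value is the percentage of judgments reporting a bitter aftertaste.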

[7] = organism: Homo sapiens; assay: Sweet character at a concentration of 248 ppm (mean value)
[8] = organism: Homo sapiens; assay: Other taste character at a concentration of 248 ppm (mean value)
Summary of the method: (§5)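 Trained human sensory panel (Swartz method) tasted dilute aqueous solutions of the compounds, which had to be ≥95 weight percent pure and free of mutagenicity and toxicity. Taste character is reported as the mean value with 2S_m limits. Data deviating excessively at the 95% confidence level were rejected by the t-value method.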

[9] = organism: Homo sapiens; assay: Sweet / Bitter character at a concentration of 248 ppm (mean value); 8/92
[10] = organism: Homo sapiens; assay: Sour character at a concentration of 248 ppm (mean value)
[11] = organism: Homo sapiens; assay: Percentage of judgments reporting an aftertaste at a concentration of 248 ppm and character thereof
Summary of the method: (§6)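 Trained judges tasted aqueous solutions of the compounds, which had to be ≥95 weight percent pure and to have passed mutagenicity and single oral dose toxicity screening. The value is the percentage of panel judgments reporting an aftertaste. Where given, its character is recorded as sweet, bitter or bitter-sweet.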

[12] = organism: Homo sapiens; assay: Percentage of judgments reporting an aftertaste at a concentration of 2400 ppm and character thereof; summary of the method: as §6
[13] = organism: Homo sapiens; assay: Experimentally determined perceived intensity of compound at a concentration of 2400 ppm (mean value); summary of the method: as §2
[14] = organism: Homo sapiens; assay: Intensity calculated on a molar basis relative to a 0.25 M sucrose solution at a concentration of 250 ppm (mean value); summary of the method: as §3
[15] = organism: Homo sapiens; assay: Sweet character at a concentration of 250 ppm (mean value); summary of the method: as §5
[16] = organism: Homo sapiens; assay: Experimentally determined perceived intensity of compound at a concentration of 250 ppm (mean value); summary of the method: as §2
[17] = organism: Homo sapiens; assay: Sour character at a concentration of 250 ppm (mean value); summary of the method: as §5
[18] = organism: Homo sapiens; assay: Percentage of judgments reporting an aftertaste at a concentration of 250 ppm and character thereof; summary of the method: as §6
[19] = organism: Homo sapiens; assay: Bitter character at a concentration of 250 ppm (mean value); summary of the method: as §4
[20] = organism: Homo sapiens; assay: Salty character at a concentration of 250 ppm (mean value); summary of the method: as §5
[21] = organism: Homo sapiens; assay: Other taste character at a concentration of 250 ppm (mean value); summary of the method: as §5
[22] = organism: Homo sapiens; assay: Intensity calculated on a weight basis relative to an 85500 ppm sucrose solution at a concentration of 250 ppm (mean value); summary of the method: as §1
[23] = organism: Homo sapiens; assay: Sweet / Bitter character at a concentration of 250 ppm (mean value); 94/6
[24] = organism: Homo sapiens; assay: Experimentally determined perceived intensity of compound at a concentration of 252 ppm (mean value); summary of the method: as §2
[25] = organism: Homo sapiens; assay: Sour character at a concentration of 252 ppm (mean value); summary of the method: as §5
[26] = organism: Homo sapiens; assay: Other taste character at a concentration of 252 ppm (mean value); summary of the method: as §5
[27] = organism: Homo sapiens; assay: Intensity calculated on a weight basis relative to an 85500 ppm sucrose solution at a concentration of 252 ppm (mean value); summary of the method: as §1
[28] = organism: Homo sapiens; assay: Sweet / Bitter character at a concentration of 252 ppm (mean value)
[29] = organism: Homo sapiens; assay: Intensity calculated on a molar basis relative to a 0.25 M sucrose solution at a concentration of 252 ppm (mean value); summary of the method: as §3
[30] = organism: Homo sapiens; assay: Bitter character at a concentration of 252 ppm (mean value); summary of the method: as §4
[31] = organism: Homo sapiens; assay: Salty character at a concentration of 252 ppm (mean value); summary of the method: as §5
[32] = organism: Homo sapiens; assay: Sweet character at a concentration of 252 ppm (mean value); summary of the method: as §5
[33] = organism: Homo sapiens; assay: Percentage of judgments reporting an aftertaste at a concentration of 252 ppm and character thereof; Bitter; summary of the method: as §6
[34] = organism: Homo sapiens; assay: Sweet / Bitter character at a concentration of 501 ppm (mean value); 0/100
[35] = organism: Homo sapiens; assay: Salty character at a concentration of 501 ppm (mean value)
[36] = organism: Homo sapiens; assay: Bitter character at a concentration of 501 ppm (mean value); summary of the method: as §4
[37] = organism: Homo sapiens; assay: Intensity calculated on a weight basis relative to an 85500 ppm sucrose solution at a concentration of 501 ppm (mean value); summary of the method: as §1
[38] = organism: Homo sapiens; assay: Sour character at a concentration of 501 ppm (mean value)
[39] = organism: Homo sapiens; assay: Experimentally determined perceived intensity of compound at a concentration of 501 ppm (mean value); summary of the method: as §2
[40] = organism: Homo sapiens; assay: Intensity calculated on a molar basis relative to a 0.25 M sucrose solution at a concentration of 501 ppm (mean value); summary of the method: as §3
[41] = organism: Homo sapiens; assay: Percentage of judgments reporting an aftertaste at a concentration of 501 ppm and character thereof
[42] = organism: Homo sapiens; assay: Other taste character at a concentration of 501 ppm (mean value); summary of the method: as §5
[43] = organism: Homo sapiens; assay: Sweet character at a concentration of 501 ppm (mean value)
[44] = organism: Homo sapiens; assay: Experimentally determined perceived intensity of compound at a concentration of 4100 ppm (mean value); summary of the method: as §2
[45] = organism: Homo sapiens; assay: Intensity calculated on a weight basis relative to an 85500 ppm sucrose solution at a concentration of 54 ppm (mean value); summary of the method: as §1
[46] = organism: Homo sapiens; assay: Percentage of judgments reporting an aftertaste at a concentration of 54 ppm and character thereof
[47] = organism: Homo sapiens; assay: Salty character at a concentration of 54 ppm (mean value)
[48] = organism: Homo sapiens; assay: Sour character at a concentration of 54 ppm (mean value)
[49] = organism: Homo sapiens; assay: Other taste character at a concentration of 54 ppm (mean value); summary of the method: as §5
[50] = organism: Homo sapiens; assay: Sweet / Bitter character at a concentration of 54 ppm (mean value); 14/86
[51] = organism: Homo sapiens; assay: Sweet character at a concentration of 54 ppm (mean value)
[52] = organism: Homo sapiens; assay: Bitter character at a concentration of 54 ppm (mean value); summary of the method: as §4
[53] = organism: Homo sapiens; assay: Intensity calculated on a molar basis relative to a 0.25 M sucrose solution at a concentration of 54 ppm (mean value); summary of the method: as §3
[54] = organism: Homo sapiens; assay: Experimentally determined perceived intensity of compound at a concentration of 54 ppm (mean value); summary of the method: as §2
[55] = organism: Homo sapiens; assay: Percentage of judgments reporting an aftertaste at a concentration of 2000 ppm and character thereof; summary of the method: as §6
[56] = organism: Homo sapiens; assay: Salty character at a concentration of 2000 ppm (mean value); summary of the method: as §5
[57] = organism: Homo sapiens; assay: Bitter character at a concentration of 2000 ppm (mean value); summary of the method: as §4
[58] = organism: Homo sapiens; assay: Intensity calculated on a molar basis relative to a 0.25 M sucrose solution at a concentration of 2000 ppm (mean value); summary of the method: as §3
[59] = organism: Homo sapiens; assay: Sweet / Bitter character at a concentration of 2000 ppm (mean value); 0/100
[60] = organism: Homo sapiens; assay: Sweet character at a concentration of 2000 ppm (mean value); summary of the method: as §5
[61] = organism: Homo sapiens; assay: Intensity calculated on a weight basis relative to an 85500 ppm sucrose solution at a concentration of 2000 ppm (mean value); summary of the method: as §1
[62] = organism: Homo sapiens; assay: Sour character at a concentration of 2000 ppm (mean value); summary of the method: as §5
[63] = organism: Homo sapiens; assay: Other taste character at a concentration of 2000 ppm (mean value)
Summary of the method: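 Trained human panel tasted aqueous solutions of each compound. Aftertaste is scored as the percentage of judgments reporting one, with its character coded sweet (s), bitter (b) or bitter-sweet (bs).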

[64] = organism: Homo sapiens; assay: Experimentally determined perceived intensity of compound at a concentration of 2000 ppm (mean value); summary of the method: as §2
[65] = organism: Homo sapiens; assay: Experimentally determined perceived intensity of compound at a concentration of 495 ppm (mean value); summary of the method: as §2
[66] = organism: Homo sapiens; assay: Percentage of judgments reporting an aftertaste at a concentration of 495 ppm and character thereof

For `O=C([O-])COc1cc(O)c(C(=O)CCc2ccc(O)c(O)c2)c(O)c1.[Na+]`, the Taste character [1] was 0, the Judgments [2] was 12 and the IW [3] was 52. It also gave an IP [4] of 0.15, an IM [5] of 56 and a Taste character [6] of 33. The Taste character [7] was 3, the Taste character [8] was 64 and the Taste character [9] was 8. It also gave a Taste character [10] of 0 and a Judgments [11] of 38.

Compound `COc1ccc(CCC(=O)c2c(O)cc(OC(CCC(=O)[O-])C(=O)[O-])cc2O)cc1O.[Na+].[Na+]` (centres undefined) has a Judgments [12] of 0, a Judgments [2] of 1 and an IP [13] of 0.

With `COc1ccc(CCC(=O)c2c(O)cc(OCCNS(=O)(=O)[O-])cc2O)cc1O.[K+]` the IM [14] was 480, the Judgments [2] was 12 and the Taste character [15] was 89. The IP [16] was 1.03, the Taste character [17] was 0 and the Judgments [18] was 100. It also gave a Taste character [19] of 6, a Taste character [20] of 0 and a Taste character [21] of 5. It also gave an IW [22] of 350 and a Taste character [23] of 94.

Compound `O=C(O)CCc1cccc(O)c1` has an IP [24] of 0.46, a Judgments [2] of 8 and a Taste character [25] of 96. It also gave a Taste character [26] of 0, an IW [27] of 160 and a Taste character [28] of 0. For the same compound, the IM [29] was 80, the Taste character [30] was 4 and the Taste character [31] was 0. For the same compound, the Taste character [32] was 0 and the Judgments [33] was 38.

In the case of `O=C([O-])COc1cc(O)c(C(=O)CCc2ccccc2)c(O)c1.[Na+]`, the Judgments [2] is reported as 12, the Taste character [34] is reported as 0 and the Taste character [35] is reported as 0. It also gave a Taste character [36] of 79, an IW [37] of 160 and a Taste character [38] of 0. For the same compound, the IP [39] was 0.91, the IM [40] was 150 and the Judgments [41] was 100. The Taste character [42] was 21 and the Taste character [43] was 0.

With `COc1ccc(-c2cc(=O)c3c(O)cc(OCCCS(=O)(=O)[O-])cc3o2)cc1O.[K+]` the Judgments [2] was 1 and the IP [44] was 0.

In the case of `COc1ccc(CC(=O)c2c(O)cc(O)cc2O)cc1O`, the IW [45] is reported as 170, the Judgments [2] is reported as 12 and the Judgments [46] is reported as 0. For the same compound, the Taste character [47] was 0, the Taste character [48] was 0 and the Taste character [49] was 19. The Taste character [50] was 14, the Taste character [51] was 11 and the Taste character [52] was 70. The IM [53] was 150 and the IP [54] was 0.11.

`CC(=O)c1c(O)cc(OCC(=O)[O-])cc1O.[Na+]` was tested, and the Judgments [55] was 0, the Taste character [56] was 0 and the Judgments [2] was 1. The Taste character [57] was 100, the IM [58] was 0 and the Taste character [59] was 0. The Taste character [60] was 0, the IW [61] was 10 and the Taste character [62] was 0. The Taste character [63] was 0 and the IP [64] was 0.25.

`COc1ccc(CCC(=O)c2c(O)cc(OC(C(=O)[O-])C(=O)[O-])cc2O)cc1O.[Na+].[Na+]` showed a Judgments [2] of 1, an IP [65] of 0 and a Judgments [66] of 0.
